Results published in ChEMBL document CHEMBL2321845, “Discovery of 4-Aryl-2-benzoyl-imidazoles as tubulin polymerization inhibitor with potent antiproliferative properties” (J Med Chem, 2013).

How the values were obtained:
LNCaP = experiment: Cytotoxicity against human LNCAP cells assessed as growth inhibition after 96 hrs by SRB assay; format: functional, cell-based
Method in brief: (§1)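 Plated at 1000–5000 cells/well depending on growth rate and treated with graded compound concentrations for 96 h, three to five replicates. Cell number was measured by SRB: 10% TCA fixation, 0.4% SRB staining, absorbance at 540 nm. IC50 relative to untreated control came from a nonlinear regression fit.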

PC-3 = experiment: Cytotoxicity against human PC3 cells assessed as growth inhibition after 96 hrs by SRB assay; format: functional, cell-based; conditions: PC-3, 96 h; method in brief: as §1
PPC-1 = experiment: Cytotoxicity against human PPC1 cells assessed as growth inhibition after 96 hrs by SRB assay; format: functional, cell-based; conditions: PPC-1, 96 h; method in brief: as §1
DU-145 = experiment: Cytotoxicity against human DU145 cells assessed as growth inhibition after 96 hrs by SRB assay; format: functional, cell-based
A-375 = experiment: Cytotoxicity against human A375 cells assessed as growth inhibition after 48 hrs by SRB assay; format: functional, cell-based; conditions: A-375, 48 h
Method in brief: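 Melanoma cells from ATCC, grown in DMEM with 10% FBS at 37°C under 5% CO2. Seeded at 1000–5000 cells/well according to growth rate and exposed to a range of compound concentrations for 48 h, in three to five replicates. Cells were fixed with 10% TCA, stained with 0.4% SRB and read at 540 nm.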

MDA-MB-435 = experiment: Cytotoxicity against human MDA-MB-435 cells assessed as growth inhibition after 48 hrs by SRB assay; format: functional, cell-based; conditions: MDA-MB-435, 48 h
[1] = Cytotoxicity against human MDA-MB-435/LCC6MDR1 cells assessed as growth inhibition after 48 hrs by SRB assay; format: functional, cell-based, MDA-MB-435/LCC6 MDR1
[2] = Cytotoxicity against human WM164 cells assessed as growth inhibition after 48 hrs by SRB assay; format: functional, cell-based; conditions: WM164, 48 h
Method in brief: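 Melanoma cells from ATCC, grown in DMEM with 10% FBS at 37°C under 5% CO2. Seeded at 1000–5000 cells/well according to growth rate and exposed to a range of compound concentrations for 48 h, in three to five replicates. Cells were fixed with 10% TCA, stained with 0.4% SRB and read at 540 nm. IC50 (50% growth inhibition versus untreated control) was taken from nonlinear regression of % survival against concentration.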

[3] = Homo sapiens, MDA-MB-435/LCC6 MDR1, 48 h

| Compound | IC50 (LNCaP) | IC50 (PC-3) | IC50 (PPC-1) | IC50 (DU-145; Homo sapiens, DU-145, 96 h) | IC50 (A-375) | IC50 (MDA-MB-435) | IC50 [1, 3] | IC50 [2] | IC50 (DU-145; du-145) | IC50 ([1]; mda-mb-435/lcc6 mdr1) |
| --- | --- | --- | --- | --- | --- | --- | --- | --- | --- | --- |
| COc1cc(C(=O)c2nc(-c3ccc(O)cc3)c[nH]2)cc(OC)c1OC | 219 nM | 155 nM | 122 nM | 518 nM | 487 nM | 669 nM | 455 nM | 549 nM |  |  |
| Cc1ccc(C(=O)c2nc(-c3ccc(C)cc3)c[nH]2)cc1 | 3760 nM | 5160 nM | 2400 nM | 6540 nM | 2540 nM | 3020 nM | 3270 nM | 3690 nM |  |  |
| CN(C)c1ccc(C(=O)c2nc(-c3ccc(N(C)C)cc3)c[nH]2)cc1 |  |  |  |  | > 50000 nM | > 50000 nM | > 50000 nM | > 50000 nM |  |  |
| COc1cc(C(=O)c2nc(-c3cc(OC)c(OC)c(OC)c3)c[nH]2)cc(OC)c1OC | > 50000 nM | > 50000 nM | > 50000 nM | > 50000 nM | > 50000 nM | > 50000 nM | > 50000 nM | > 50000 nM |  |  |
| COc1ccc(C(=O)c2nc(-c3cc(OC)c(OC)c(OC)c3)c[nH]2)cc1 | 708 nM | 10400 nM | 5680 nM | > 50000 nM | 35400 nM | 11000 nM | 11400 nM | 36000 nM |  |  |
| COc1cc(C(=O)c2c[nH]c(-c3ccc(C(C)(C)C)cc3)n2)cc(OC)c1OC | 423 nM | 436 nM | 294 nM | 1700 nM |  | 3690 nM | 3070 nM |  |  |  |
| CCc1[nH]c(Cc2cc(OC)c(OC)c(OC)c2)nc1-c1ccccc1 |  |  |  |  |  | > 50000 nM | > 50000 nM |  |  |  |
| COc1cc(C(=O)c2nc(-c3ccccc3)c(C)[nH]2)cc(OC)c1OC | 938 nM | 1620 nM | 860 nM | 2000 nM | 1300 nM | 1630 nM | 1590 nM | 1900 nM |  |  |
| O=C(c1ccc(O)cc1)c1nc(-c2ccc(O)cc2)c[nH]1 |  |  |  |  | 38800 nM | 48000 nM | 21400 nM | 48200 nM |  |  |
| COc1cc(-c2c[nH]c(C(=O)c3ccc(Br)cc3)n2)cc(OC)c1OC | 131 nM | 371 nM | 106 nM | 429 nM | 136 nM | 186 nM | 161 nM | 177 nM |  |  |
| CCCn1cc(-c2ccccc2)nc1C(=O)c1cc(OC)c(OC)c(OC)c1 | 49 nM | 26 nM | 10 nM | 72 nM | 42 nM | 37 nM | 44 nM | 14 nM |  |  |
| O=C(c1ccccc1)c1nc(-c2ccccc2)c[nH]1 | > 50000 nM | > 50000 nM | > 50000 nM | > 50000 nM | > 50000 nM | > 50000 nM | > 50000 nM | > 50000 nM |  |  |
| COc1cc(-c2c[nH]c(C(=O)c3ccc(O)cc3)n2)cc(OC)c1OC |  |  |  |  | > 50000 nM | > 50000 nM | > 50000 nM | > 50000 nM |  |  |
| COc1cc(C(=O)c2c[nH]c(-c3ccc(C)cc3)n2)cc(OC)c1OC |  |  |  |  |  |  |  |  | 11 nM | 11 nM |
| CCCc1[nH]c(C(=O)c2cc(OC)c(OC)c(OC)c2)nc1-c1ccccc1 | 3090 nM | 12400 nM | 11400 nM | 16400 nM | 37000 nM | 30500 nM | 14300 nM | 19600 nM |  |  |
| COc1cc(C(=O)c2nc(-c3ccc(C)cc3)c[nH]2)cc(OC)c1OC | 13 nM |  |  |  | 13 nM | 27 nM | 21 nM | 14 nM |  |  |
| CCc1[nH]c(C(=O)c2cc(OC)c(OC)c(OC)c2)nc1-c1ccccc1 | 2030 nM | 3650 nM | 2080 nM | 5080 nM | 2150 nM | 8800 nM | 5110 nM | 5510 nM |  |  |
| COc1cc(C(=O)c2nc(-c3ccc(N(C)C)cc3)c[nH]2)cc(OC)c1OC | 96 nM | 118 nM | 120 nM | 263 nM | 141 nM | 200 nM | 162 nM | 129 nM |  |  |
| COc1cc(Cc2nc(-c3ccccc3)c[nH]2)cc(OC)c1OC |  |  |  |  | 10200 nM |  |  |  |  |  |
| O=C(c1ccc(C(F)(F)F)cc1)c1nc(-c2ccc(C(F)(F)F)cc2)c[nH]1 | > 50000 nM | > 50000 nM | > 50000 nM | > 50000 nM | > 50000 nM | > 50000 nM | 26500 nM | > 50000 nM |  |  |
| COc1cc(C(=O)c2nc(-c3ccccc3)cn2-c2cccs2)cc(OC)c1OC |  |  |  |  | 20 nM | 25 nM | 27 nM | 8 nM |  |  |
| O=C(c1ccc(F)cc1)c1nc(-c2ccc(F)cc2)c[nH]1 | > 50000 nM | > 50000 nM | > 50000 nM | > 50000 nM | > 50000 nM | > 50000 nM | > 50000 nM | > 50000 nM |  |  |
| COc1cc(C(=O)c2nc(-c3ccccc3)cn2Cc2ccccc2)cc(OC)c1OC | 66 nM | 72 nM | 77 nM | 160 nM | 104 nM | 94 nM | 156 nM | 34 nM |  |  |
| COc1ccc(-c2c[nH]c(C(=O)c3cc(OC)c(OC)c(OC)c3)n2)cc1 |  | 61 nM | 54 nM | 210 nM | 33 nM | 55 nM | 59 nM | 41 nM |  |  |
| CCCc1[nH]c(Cc2cc(OC)c(OC)c(OC)c2)nc1-c1ccccc1 |  |  |  |  |  | 10900 nM | 15900 nM |  |  |  |
| COc1cc(C(=O)c2nc(-c3ccc(Cl)cc3)c[nH]2)cc(OC)c1OC | 22 nM | 64 nM | 51 nM | 125 nM | 51 nM | 106 nM | 75 nM | 63 nM |  |  |
| COc1cc(Cc2nc(-c3ccccc3)c(-c3ccccc3)[nH]2)cc(OC)c1OC |  |  |  |  |  | > 50000 nM | > 50000 nM |  |  |  |
| COc1cc(-c2c[nH]c(C(=O)c3ccc(N(C)C)cc3)n2)cc(OC)c1OC |  |  |  |  | 47900 nM | 29200 nM | 40600 nM | 46100 nM |  |  |
| COc1cc(C(=O)c2c[nH]c(-c3ccc(C(C)C)cc3)n2)cc(OC)c1OC | 171 nM | 136 nM | 173 nM | 482 nM |  | 312 nM | 250 nM |  |  |  |
| COc1cc(Cc2nc(-c3ccccc3)c(C)[nH]2)cc(OC)c1OC |  |  |  |  | > 50000 nM |  |  |  |  |  |
